# In the library only some 1.3% were active in any assay of this set; here they are far more common.
# XiGFP reactiv: activators of X-chromosome reactivation in mouse fibroblasts; hit rate 0.055% among 360,000; activation, % at 7.58 µM; AID 743238; XiGFP mouse fibroblasts, % GFP-positive cells imaging, 3 d; cells co-treated with 5-aza-dC sensitizer; scaled so ellipticine positive control = 100%;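 active = mean normalized replicate activation at least 10% and every replicate at or above 10%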;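 also: 0% = median of on-plate neutral control wells and 100% = ellipticine 6 µM median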
#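 material = 68-5-11 XiGFP fibroblast line | medium = DMEM plus 5-aza-dC sensitizer | schedule = 3 days compound exposure | benchmarks = positive control ellipticine, 6 µM final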
# Rpn11 block: Rpn11 (human) deubiquitinase inhibition | hit rate 0.59% among 360,000 | human 26S proteasome, Ub4-pepOG fluorescence polarization; 20S core pre-blocked with epoxomicin | AID 588493 | inhibition, % at 20 µM | O00487;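 active = inhibition at 20 µM, scaled to each plate's controls, above about 33%, limit read from the data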
# TPT1 inhibitor: C. albicans TPT1 enzyme inhibition. inhibition, % at 5 µM. recombinant caTPT1, FP RNA substrate dephosphorylation. hit rate 0.81% among 300,000. AID 1962;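 active = inhibition above the mean of all tested compounds plus 3 SD, set per screening campaign, cut at about 24% in these data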;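 also: plate controls were DMSO alone for no effect and ferristatin control at 100 nM for full effect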
# CSN deneddyl inh: inhibitors of human CSN-mediated cullin deneddylation | Q92905 | Purified CSN, SCF-Nedd8-OG deneddylation, fluorescence polarization | inhibition, % at 12.5 µM | hit rate 0.38% among 360,000 | AID 651999;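 active = pattern-corrected inhibition above about 35%, with an unprinted fluorescence ratio check between 0.5 and 1.5, limit read from the data, passing the limit was not always enough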;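 also: 0% = enzyme with substrate and 100% = substrate without enzyme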
# Target sequence (Q92905 whole entry, looked up, one chain of several): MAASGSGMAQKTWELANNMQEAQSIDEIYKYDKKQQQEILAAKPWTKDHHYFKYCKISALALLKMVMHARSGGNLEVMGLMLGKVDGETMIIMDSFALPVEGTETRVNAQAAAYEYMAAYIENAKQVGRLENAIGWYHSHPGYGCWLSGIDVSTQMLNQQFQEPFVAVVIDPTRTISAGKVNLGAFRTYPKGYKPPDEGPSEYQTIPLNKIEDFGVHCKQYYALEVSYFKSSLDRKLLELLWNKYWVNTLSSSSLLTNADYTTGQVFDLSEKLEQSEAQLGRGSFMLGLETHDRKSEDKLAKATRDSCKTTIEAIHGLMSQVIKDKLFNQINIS
#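 Assay system: Purified human Csn5 enzyme expressed in HEK293T cells | Amount: Enzyme 0.24 nM | Measured by: Fluorescence polarization readout | Medium: Tris/NaCl/DTT buffer, pH 7.5 | Compound dosing: One concentration, 12.5 µM, 0.25% DMSO | Times: 90 min incubation of compound, enzyme and substrate at room temperature | Control set: no-enzyme wells high, enzyme-with-substrate wells low | Read-out: % inhibition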
# HNF4A DNA FP: change in binding of human HNF4 alpha to DNA | activity change, % at 10 µM | hit rate 0.3% among 360,000 | P41235 | HNF4a-FITC DNA binding, fluorescence polarization, 1 h; in the data active = activity change above about 30%, passing the limit was not always enough
# Target sequence (P41235 whole entry, looked up): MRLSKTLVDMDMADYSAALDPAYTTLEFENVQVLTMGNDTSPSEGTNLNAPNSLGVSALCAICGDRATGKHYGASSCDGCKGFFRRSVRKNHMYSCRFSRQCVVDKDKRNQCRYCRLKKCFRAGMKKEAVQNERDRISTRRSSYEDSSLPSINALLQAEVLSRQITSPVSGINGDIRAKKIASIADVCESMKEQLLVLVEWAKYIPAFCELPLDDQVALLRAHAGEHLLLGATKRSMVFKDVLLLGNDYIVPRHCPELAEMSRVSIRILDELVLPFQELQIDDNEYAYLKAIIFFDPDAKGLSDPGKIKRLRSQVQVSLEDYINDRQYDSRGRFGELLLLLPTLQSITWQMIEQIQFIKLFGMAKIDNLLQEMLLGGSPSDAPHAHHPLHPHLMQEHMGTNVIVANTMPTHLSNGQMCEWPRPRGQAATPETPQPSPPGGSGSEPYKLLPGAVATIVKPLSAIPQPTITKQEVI
# aDG glyco up: increases alpha dystroglycan glycosylation | hit rate 0.22% among 360,000 | activation, % at 10 µM | AID 624168 | Pro5-aDG cells, alpha-DG glycosylation AlphaScreen (IIH6); 0% Pro5, 100% B10-LARGE cell signal;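 active = activation of at least 8% versus controls, or a plate z-score of at least 8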;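 also: Pro5 are CHO cells carrying HIG-tagged alpha-DG that lacks glycosylation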
# Rpn11 inh conf: confirmation of human proteasome Rpn11 inhibitors; shares compounds with Rpn11 block; purified human 26S proteasome, Ub4-pepOG fluorescence polarization; proteasome pretreated with epoxomicin; inhibition, % at 20 µM; hit rate 29% among 1,900
# MMP-2 counter: counter-screen for RPN11 inhibitors: inhibition of human MMP-2 | shares compounds with Rpn11 block | recombinant MMP-2, FRET peptide cleavage fluorescence | inhibition, % at 20 µM | hit rate 4% among 1,900;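 also: human MMP-2 activated beforehand with APMA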
# Thrombin inh: thrombin (bovine) inhibition counter-screen | inhibition, % at 20 µM | shares compounds with Rpn11 block | hit rate 13% among 1,900 | bovine thrombin cleavage of Ub4-pepOG, fluorescence polarization | AID 602333;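 active = mean inhibition at least 40% at 20 µM, or signal 3 deviations below plate average, so some actives read negative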;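 also: plate controls were thrombin with DMSO for no effect and buffer wells lacking thrombin for full effect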
# * hit, by the source's call; nt = no result shown. Rule as the data show it, unless noted: active = inhibition above about 40%; inactive = the rest.
SMILES,XiGFP reactiv,Rpn11 block,TPT1 inhibitor,CSN deneddyl inh,HNF4A DNA FP,aDG glyco up,Rpn11 inh conf,MMP-2 counter,Thrombin inh
C[C@@H]1CN([C@H](C)CO)C(=O)Cc2cc(NC(=O)CCCCCC(=O)Nc3ccccc3N)ccc2O[C@H]1CN(C)Cc1ccc(-c2ccccc2)cc1,0.1,nt,nt,nt,nt,nt,nt,nt,nt
CCOC(=O)C1=C(C)Nc2sc(C(=O)c3ccc(C)cc3)c(N)c2C1c1ccc(C(=O)OC)cc1 (stereo unspecified),0.0,40.8*,11.1,-0.3,12.1,0.2,-6.3,40.8*,-18.2
O=C(COc1ccc2c3c(c(=O)oc2c1)CCC3)Nc1ccc(CCO)cc1,0.0,45.4*,1.1,14.1,-0.1,0.3,17.8,-37.7,11.3
COc1cccc(C(=O)Nc2ccc3c(c2)C(=O)N(C)[C@H]2CC[C@H](CC(=O)NCc4ccccc4F)O[C@H]2CO3)c1,0.3,nt,nt,nt,nt,nt,nt,nt,nt
O=C1NC(=S)SC1=Cc1cc(Br)ccc1O,0.1,48.5*,nt,31.4,79.8*,-0.1,22.1,4.3,19.3
CCOC(=O)CC(=O)CSc1nc(-c2cccnc2)ccc1C#N,nt,41.2*,13.6,10.4,1.7,-0.2,-5.0,-26.3,-10.2
O=C(O)c1cccc(-n2c(/C=C/c3ccccc3)nc3ccccc3c2=O)c1,0.0,-7.3,-1.9,1.8,-2.4,0.1,nt,nt,nt
COC(=O)c1ccc(NC(=O)c2cn(-c3ccccc3)nc2-c2ccncc2)cc1,nt,53.8*,-5.3,22.8,7.3,1.2,-0.6,-7.1,-14.6
COCCCn1cnnc1SCc1nc2sc(C(C)=O)c(C)c2c(=O)[nH]1,-0.1,51.1*,16.1,8.2,8.2,-0.1,10.0,-51.7,22.9
CC(C1SC(=S)NC1=O)C1SC(=S)NC1=O (stereo unspecified),-0.2,52.8*,nt,38.2*,3.8,-0.3,42.5*,23.6,33.5
CCC(C)Sc1ccc([C@@H]2[C@H]3C(=O)N(CC)C(=O)[C@H]3[C@]3(C(=O)OC)CCCCN23)cc1 (stereo partly specified),0.0,50.4*,13.6,7.2,17.7,0.5,105.0*,-0.5,69.0*
COc1ccccc1N(C)c1cc2c(c3c1ccn3C)C1CCC2O1 (stereo unspecified),0.4,42.0*,nt,11.2,9.5,1.6,-8.4,-57.2,3.4
C#CCOCCOCCOCCNc1nc(N2CCN(C(=O)CCCCCCCCCCNC(=O)[C@H](CO)n3cc(CCCSC)nn3)CC2)nc(N2CCN(C(=O)CCCCCCCCCCNC(=O)[C@H](CCCCN)n3cc(CCO)nn3)CC2)n1,-0.3,5.4,nt,13.7,14.2,0.3,nt,nt,nt
CC(C)Nc1nc(Oc2ccc(=O)n(-c3ccccc3)n2)nc(N(C)C)n1,0.3,44.2*,-2.4,-0.8,-35.3,-0.2,4.8,-6.7,1.6
C[C@@H]1CCCCO[C@@H](CN(C)S(=O)(=O)c2cn(C)cn2)[C@@H](C)CN([C@@H](C)CO)C(=O)c2cc(NC(=O)Nc3ccc4c(c3)OCO4)ccc2O1,0.1,nt,nt,nt,nt,nt,nt,nt,nt
C[C@H]1CN([C@@H](C)CO)S(=O)(=O)c2ccc(-c3cccc(F)c3)cc2O[C@H]1CN(C)S(=O)(=O)c1ccccc1,-0.6,nt,nt,nt,nt,nt,nt,nt,nt
C[C@H]1CN([C@@H](C)CO)C(=O)c2cccc(NS(=O)(=O)c3cn(C)cn3)c2O[C@H]1CN(C)Cc1ccc(-c2ccccc2)cc1,0.3,nt,nt,nt,nt,nt,nt,nt,nt
Cc1cc(/C=N/NC(=O)C(O)(c2ccccc2)c2ccccc2)c(C)n1-c1ccc(C(=O)O)cc1,0.3,14.8,3.1,4.7,0.5,-0.4,nt,nt,nt
NS(=O)(=O)c1ccc(-c2ccc(/C=C3\C(=O)Nc4ccccc43)o2)cc1,nt,nt,3.7,nt,nt,nt,nt,nt,nt
C/C=C/c1ccc([C@@H]2[C@H](CO)N(CC3CC3)C23CN(C(=O)COC)C3)cc1,0.2,nt,nt,nt,nt,nt,nt,nt,nt
COc1ccc(S(=O)(=O)Nc2ccc3c(c2)CC(=O)N([C@H](C)CO)C[C@H](C)[C@@H](CN(C)S(=O)(=O)c2ccc(Cl)cc2)O3)cc1,-0.5,nt,nt,nt,nt,nt,nt,nt,nt
CCOc1ccccc1/C=N/NC(=O)c1c(C)nc2ccc(Br)cn12,0.3,-7.3,-0.9,-2.8,1.7,-0.1,nt,nt,nt
Cc1cccc(CSc2cccc3cccnc23)c1,nt,69.9*,0.8,1.1,-2.2,-0.5,42.5*,-20.2,-6.5
COc1cccc(Nc2n[nH]c(=S)s2)c1,-0.2,0.5,-3.8,-5.8,3.6,0.2,nt,nt,nt
C[C@@H]1CN([C@@H](C)CO)C(=O)c2cc(NC(=O)CCN3CCOCC3)ccc2O[C@@H]1CN(C)Cc1ccc(Cl)c(Cl)c1,2.8,nt,nt,nt,nt,nt,nt,nt,nt
SMILES,XiGFP reactiv,Rpn11 block,TPT1 inhibitor,CSN deneddyl inh,HNF4A DNA FP,aDG glyco up,Rpn11 inh conf,MMP-2 counter,Thrombin inh
CN1/C(=C\C(=O)COC(=O)Cn2nnc(-c3ccccc3)n2)C(C)(C)c2ccccc21,nt,40.3*,-6.2,22.1,20.1,-0.1,44.8*,2.0,6.4
CC(C)NCC(=O)Nc1c2c(nc3ccccc13)CCC2,0.0,-0.5,0.6,-1.2,5.0,0.0,nt,nt,nt
C[C@@H]1CN([C@@H](C)CO)C(=O)c2cc(N(C)C)ccc2O[C@H]1CN(C)C(=O)Nc1ccc(C(F)(F)F)cc1,-1.1,nt,nt,nt,nt,nt,nt,nt,nt
Cn1ccc2c(N3c4ccccc4CCc4ccccc43)cc3c(c21)C1CCC3O1 (stereo unspecified),0.0,48.7*,nt,15.7,28.5,5.2,6.6,-39.6,-5.6
O=C(CCNC(=O)C1CCN(S(=O)(=O)c2ccccc2)CC1)Nc1cccc(C(F)(F)F)c1,0.2,-0.6,0.7,-1.0,-0.1,0.1,nt,nt,nt
O=[N+]([O-])c1ccc(NN=Cc2cccc([N+](=O)[O-])c2)cc1,0.3,14.1,nt,6.2,3.7,-0.3,nt,nt,nt
CCOC(=O)c1ccc(-n2cccc2/C=C2\NC(=O)NC2=O)cc1,0.0,45.5*,nt,-3.3,4.4,-0.1,3.7,-72.8,-14.3
COc1ccc(/C(C)=N/NC(=O)c2nnn(-c3nonc3N)c2-c2ccccc2)cc1,0.1,80.3*,-0.8,7.6,8.5,0.0,93.3*,-0.5,-11.3
CN(C)S(=O)(=O)c1cccc(C(=O)N2CCN(Cc3ccccc3)CC2)c1,nt,109.2*,-2.1,3.4,-31.7,-0.3,-5.6,-12.0,-8.0
CC(C)CC#Cc1cnc2c(c1)C(=O)N([C@H](C)CO)C[C@@H](C)[C@@H](CN(C)Cc1ccccn1)O2,-1.2,nt,nt,nt,nt,nt,nt,nt,nt
COc1ccc(S(=O)(=O)Nc2ccc3c(c2)CC(=O)N([C@@H](C)CO)C[C@@H](C)[C@H](CN(C)Cc2ccncc2)O3)cc1,-0.1,nt,nt,nt,nt,nt,nt,nt,nt
